Test results: ChEMBL document CHEMBL4152256, “Structure-activity relationship of new antimalarial 1-aryl-3-susbtituted propanol derivatives: Synthesis, preliminary toxicity profiling, parasite life cycle stage studies, target exploration, and targeted delivery” (Eur J Med Chem, 2018)

Assays:
[1] = Genotoxicity in Salmonella typhimurium TA1535 harboring pSK1002 assessed as umu gene induction at 0.008 mg/ml in absence of Sprague-Dawley rat liver S9 fraction after by SOS/umu assay relative to control; assay type: toxicity, organism-based; settings: salmonella enterica subsp. enterica serovar typhimurium, read-out: FC
[2] = Genotoxicity in Salmonella typhimurium TA1535 harboring pSK1002 assessed as survival at 0.125 mg/ml in absence of Sprague-Dawley rat liver S9 fraction after by SOS/umu assay relative to control; assay type: toxicity, organism-based; settings: salmonella enterica subsp. enterica serovar typhimurium, read-out: Survival
[3] = Genotoxicity in Salmonella typhimurium TA1535 harboring pSK1002 assessed as umu gene induction at 0.004 mg/ml in absence of Sprague-Dawley rat liver S9 fraction after by SOS/umu assay relative to control; assay type: toxicity, organism-based; settings: salmonella enterica subsp. enterica serovar typhimurium, read-out: FC
[4] = Genotoxicity in Salmonella typhimurium TA1535 harboring pSK1002 assessed as umu gene induction at 0.125 mg/ml in absence of Sprague-Dawley rat liver S9 fraction after by SOS/umu assay relative to control; assay type: toxicity, organism-based; settings: salmonella enterica subsp. enterica serovar typhimurium, read-out: FC
[5] = Genotoxicity in Salmonella typhimurium TA1535 harboring pSK1002 assessed as survival at 0.001 mg/ml in absence of Sprague-Dawley rat liver S9 fraction after by SOS/umu assay relative to control; assay type: toxicity, organism-based; settings: salmonella enterica subsp. enterica serovar typhimurium, read-out: Survival
[6] = Genotoxicity in Salmonella typhimurium TA1535 harboring pSK1002 assessed as umu gene induction at 0.002 mg/ml in absence of Sprague-Dawley rat liver S9 fraction after by SOS/umu assay relative to control; assay type: toxicity, organism-based; settings: salmonella enterica subsp. enterica serovar typhimurium, read-out: FC
[7] = Genotoxicity in Salmonella typhimurium TA1535 harboring pSK1002 assessed as survival at 0.004 mg/ml in presence of Sprague-Dawley rat liver S9 fraction after by SOS/umu assay relative to control; assay type: toxicity, organism-based; settings: salmonella enterica subsp. enterica serovar typhimurium, read-out: Survival
[8] = Genotoxicity in Salmonella typhimurium TA1535 harboring pSK1002 assessed as umu gene induction at 0.016 mg/ml in presence of Sprague-Dawley rat liver S9 fraction after by SOS/umu assay relative to control; assay type: toxicity, organism-based; settings: salmonella enterica subsp. enterica serovar typhimurium, read-out: FC
[9] = Genotoxicity in Salmonella typhimurium TA1535 harboring pSK1002 assessed as umu gene induction at 0.031 mg/ml in presence of Sprague-Dawley rat liver S9 fraction after by SOS/umu assay relative to control; assay type: toxicity, organism-based; settings: salmonella enterica subsp. enterica serovar typhimurium, read-out: FC
[10] = Genotoxicity in Salmonella typhimurium TA1535 harboring pSK1002 assessed as survival at 0.008 mg/ml in presence of Sprague-Dawley rat liver S9 fraction after by SOS/umu assay relative to control; assay type: toxicity, organism-based; settings: salmonella enterica subsp. enterica serovar typhimurium, read-out: Survival
[11] = Genotoxicity in Salmonella typhimurium TA1535 harboring pSK1002 assessed as umu gene induction at 0.008 mg/ml in presence of Sprague-Dawley rat liver S9 fraction after by SOS/umu assay relative to control; assay type: toxicity, organism-based; settings: salmonella enterica subsp. enterica serovar typhimurium, read-out: FC
[12] = Genotoxicity in Salmonella typhimurium TA1535 harboring pSK1002 assessed as survival at 0.002 mg/ml in absence of Sprague-Dawley rat liver S9 fraction after by SOS/umu assay relative to control; assay type: toxicity, organism-based; settings: salmonella enterica subsp. enterica serovar typhimurium, read-out: Survival
[13] = Genotoxicity in Salmonella typhimurium TA1535 harboring pSK1002 assessed as survival at 0.063 mg/ml in absence of Sprague-Dawley rat liver S9 fraction after by SOS/umu assay relative to control; assay type: toxicity, organism-based; settings: salmonella enterica subsp. enterica serovar typhimurium, read-out: Survival
[14] = Selectivity index, ratio of CC50 for human HepG2A16 cells by MTT assay to IC50 for multidrug-resistant Plasmodium falciparum FCR-3; assay type: toxicity; settings: HepG2A16 cells, read-out: Ratio CC50/IC50
Outline: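 HepG2-A16 human hepatoma cells were tested by MTT viability assay to give CC50. Blood-stage activity was measured against the multidrug-resistant P. falciparum FCR-3 strain by [3H]-hypoxanthine incorporation to give IC50. SI = CC50 HepG2 / FCR-3 IC50.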

[15] = Genotoxicity in Salmonella typhimurium TA1535 harboring pSK1002 assessed as umu gene induction at 0.031 mg/ml in absence of Sprague-Dawley rat liver S9 fraction after by SOS/umu assay relative to control; assay type: toxicity, organism-based; settings: salmonella enterica subsp. enterica serovar typhimurium, read-out: FC
[16] = Genotoxicity in Salmonella typhimurium TA1535 harboring pSK1002 assessed as umu gene induction at 0.004 mg/ml in presence of Sprague-Dawley rat liver S9 fraction after by SOS/umu assay relative to control; assay type: toxicity, organism-based; settings: salmonella enterica subsp. enterica serovar typhimurium, read-out: FC
[17] = Genotoxicity in Salmonella typhimurium TA1535 harboring pSK1002 assessed as umu gene induction at 0.063 mg/ml in absence of Sprague-Dawley rat liver S9 fraction after by SOS/umu assay relative to control; assay type: toxicity, organism-based; settings: salmonella enterica subsp. enterica serovar typhimurium, read-out: FC
Plasmodium falciparum [18] = assay: Antiplasmodial activity against chloroquine-sensitive Plasmodium falciparum 3D7 by [3H]-hypoxanthine incorporation assay; assay type: functional, organism-based; settings: Plasmodium falciparum, 3D7
Outline: (§1)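 Blood-stage P. falciparum 3D7 and FCR-3 were tested by a modified [3H]-hypoxanthine incorporation assay. Chloroquine was the reference in all runs.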

[19] = Genotoxicity in Salmonella typhimurium TA1535 harboring pSK1002 assessed as umu gene induction at 0.125 mg/ml in presence of Sprague-Dawley rat liver S9 fraction after by SOS/umu assay relative to control; assay type: toxicity, organism-based; settings: salmonella enterica subsp. enterica serovar typhimurium, read-out: FC
[20] = Genotoxicity in Salmonella typhimurium TA1535 harboring pSK1002 assessed as survival at 0.008 mg/ml in absence of Sprague-Dawley rat liver S9 fraction after by SOS/umu assay relative to control; assay type: toxicity, organism-based; settings: salmonella enterica subsp. enterica serovar typhimurium, read-out: Survival
Plasmodium falciparum [21] = assay: Antiplasmodial activity against multidrug-resistant Plasmodium falciparum FCR-3 by [3H]-hypoxanthine incorporation assay; assay type: functional, organism-based, FCR-3/Gambia; settings: Plasmodium falciparum, FCR-3/Gambia; outline: as §1
[22] = Genotoxicity in Salmonella typhimurium TA1535 harboring pSK1002 assessed as survival at 0.016 mg/ml in presence of Sprague-Dawley rat liver S9 fraction after by SOS/umu assay relative to control; assay type: toxicity, organism-based; settings: salmonella enterica subsp. enterica serovar typhimurium, read-out: Survival
[23] = Genotoxicity in Salmonella typhimurium TA1535 harboring pSK1002 assessed as survival at 0.001 mg/ml in presence of Sprague-Dawley rat liver S9 fraction after by SOS/umu assay relative to control; assay type: toxicity, organism-based; settings: salmonella enterica subsp. enterica serovar typhimurium, read-out: Survival
[24] = Genotoxicity in Salmonella typhimurium TA1535 harboring pSK1002 assessed as survival at 0.063 mg/ml in presence of Sprague-Dawley rat liver S9 fraction after by SOS/umu assay relative to control; assay type: toxicity, organism-based; settings: salmonella enterica subsp. enterica serovar typhimurium, read-out: Survival
[25] = Genotoxicity in Salmonella typhimurium TA1535 harboring pSK1002 assessed as umu gene induction at 0.001 mg/ml in presence of Sprague-Dawley rat liver S9 fraction after by SOS/umu assay relative to control; assay type: toxicity, organism-based; settings: salmonella enterica subsp. enterica serovar typhimurium, read-out: FC
[26] = Genotoxicity in Salmonella typhimurium TA1535 harboring pSK1002 assessed as umu gene induction at 0.016 mg/ml in absence of Sprague-Dawley rat liver S9 fraction after by SOS/umu assay relative to control; assay type: toxicity, organism-based; settings: salmonella enterica subsp. enterica serovar typhimurium, read-out: FC
[27] = Genotoxicity in Salmonella typhimurium TA1535 harboring pSK1002 assessed as survival at 0.031 mg/ml in presence of Sprague-Dawley rat liver S9 fraction after by SOS/umu assay relative to control; assay type: toxicity, organism-based; settings: salmonella enterica subsp. enterica serovar typhimurium, read-out: Survival
[28] = Genotoxicity in Salmonella typhimurium TA1535 harboring pSK1002 assessed as survival at 0.031 mg/ml in absence of Sprague-Dawley rat liver S9 fraction after by SOS/umu assay relative to control; assay type: toxicity, organism-based; settings: salmonella enterica subsp. enterica serovar typhimurium, read-out: Survival
[29] = Cytotoxicity against human HepG2A16 cells by MTT assay; assay type: cell-based; settings: HepG2A16 cells
Outline: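 MTT viability assay on HepG2-A16 cells, giving CC50 values.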

SMILES	fold induction at 0.008 mg/ml [1]	fold induction at 0.004 mg/ml [3]	viability at 0.001 mg/ml [5]	fold induction at 0.002 mg/ml [6]	viability at 0.004 mg/ml [7]	fold induction at 0.016 mg/ml [8]	viability at 0.008 mg/ml [10]	fold induction at 0.008 mg/ml [11]	viability at 0.002 mg/ml [12]	viability at 0.063 mg/ml [13]	selectivity ratio [14]	fold induction at 0.031 mg/ml [15]	fold induction at 0.004 mg/ml [16]	fold induction at 0.063 mg/ml [17]	IC50 (Plasmodium falciparum [18])	viability at 0.008 mg/ml [20]	IC50 (Plasmodium falciparum [21])	viability at 0.016 mg/ml [22]	viability at 0.001 mg/ml [23]	viability at 0.063 mg/ml [24]	other results
Nc1ccc(N2CCC(NCCC(O)c3ccc(F)c4ccccc34)CC2)c(C(F)(F)F)c1 (stereo not drawn)	1	0.8	101%	0.7	116%	1.4	104%	1.1	150%	27.7%	137	0.7	1.1	0.6	140 nM	27.7%	80 nM	32.4%	119%	55.7%	viability at 0.125 mg/ml [2]: 32.4%; fold induction at 0.125 mg/ml [4]: 0.4; fold induction at 0.031 mg/ml [9]: 1; fold induction at 0.125 mg/ml [19]: 0.1; fold induction at 0.001 mg/ml [25]: 0.6; fold induction at 0.016 mg/ml [26]: 0.8; viability at 0.031 mg/ml [27]: 39.1%; viability at 0.031 mg/ml [28]: 31.5%; CC50 [29]: 11000 nM
N#Cc1ccc(N2CCC(NCCC(O)c3ccc(F)c4ccccc34)CC2)c(Cl)c1 (stereo not drawn)	0.8	1	130%	1	169%	0.6	35.1%	1.1	117%	55.4%	88	0.5	0.5	0.3	150 nM	33.7%	90 nM	38.5%	154%	82.8%	viability at 0.125 mg/ml [2]: 79.8%; fold induction at 0.125 mg/ml [4]: 0.1; fold induction at 0.125 mg/ml [19]: 0.1; fold induction at 0.001 mg/ml [25]: 0.9; fold induction at 0.016 mg/ml [26]: 0.6; viability at 0.031 mg/ml [28]: 42.2%; CC50 [29]: 7950 nM
OC(CCN1CCN(C(c2ccccc2)c2ccccc2)CC1)c1ccc(F)c2ccccc12 (stereo not drawn)	1.4	1.3	81%	0.8	111%	0.7	143%	0.4	77.8%	141%	60	1	0.8	0.8	620 nM	80.6%	330 nM	99.6%	108%	91.9%	fold induction at 0.031 mg/ml [9]: 1.2; fold induction at 0.001 mg/ml [25]: 0.9; fold induction at 0.016 mg/ml [26]: 1.4; viability at 0.031 mg/ml [27]: 95.2%; viability at 0.031 mg/ml [28]: 107%; CC50 [29]: 19900 nM
N#Cc1ccc(N2CCC(NCCC(O)c3ccc(F)c4ccccc34)CC2)c(Br)c1 (stereo not drawn)	2.2	1.4	104%	1.4	97.5%	1.9	87.4%	1	106%	42.6%	141	1.5	0.9	0.6	220 nM	18.9%	70 nM	80.2%	87.2%	46.3%	fold induction at 0.031 mg/ml [9]: 1.2; fold induction at 0.001 mg/ml [25]: 0.9; fold induction at 0.016 mg/ml [26]: 2.1; viability at 0.031 mg/ml [27]: 35.3%; viability at 0.031 mg/ml [28]: 19.4%; CC50 [29]: 9870 nM
